Measured values taken from ChEMBL document CHEMBL4011632, “Design, Synthesis, and Evaluation of Thiazolidine-2,4-dione Derivatives as a Novel Class of Glutaminase Inhibitors” (J Med Chem, 2017).
Active and inactive are the calls of the source. No cut-off for these calls is given here.

Experiments:
[1] = biological target: T1, Glutaminase liver isoform, mitochondrial (Homo sapiens) (UniProt Q9UI32); assay: Inhibition of human GLS2 in GLS1 deficient human Aspc-1 cells assessed as decrease in cellular glutamate production at 3.13 to 100 uM after 4 hrs by amplex red glutamic acid assay
T1 sequence (whole entry): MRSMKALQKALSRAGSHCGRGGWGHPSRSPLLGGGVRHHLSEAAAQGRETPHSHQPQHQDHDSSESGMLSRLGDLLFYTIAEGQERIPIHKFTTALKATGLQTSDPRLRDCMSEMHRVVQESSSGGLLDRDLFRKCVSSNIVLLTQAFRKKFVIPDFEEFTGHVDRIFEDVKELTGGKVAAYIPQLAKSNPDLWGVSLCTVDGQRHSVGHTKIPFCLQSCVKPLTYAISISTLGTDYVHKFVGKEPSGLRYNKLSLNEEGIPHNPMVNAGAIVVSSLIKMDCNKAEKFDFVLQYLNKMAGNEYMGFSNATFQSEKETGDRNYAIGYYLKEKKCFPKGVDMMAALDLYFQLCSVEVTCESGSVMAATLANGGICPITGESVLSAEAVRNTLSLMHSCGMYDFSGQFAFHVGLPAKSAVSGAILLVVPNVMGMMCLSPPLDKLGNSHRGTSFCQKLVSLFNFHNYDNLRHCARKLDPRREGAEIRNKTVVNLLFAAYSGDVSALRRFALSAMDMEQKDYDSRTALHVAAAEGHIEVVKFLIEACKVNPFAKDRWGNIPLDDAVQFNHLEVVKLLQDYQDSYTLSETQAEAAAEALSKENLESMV
Procedure, shortened: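 GLS-knockout AsPC-1 cells made with GLS-KO ZFN mRNA, single-cell cloned, and grown in glutamine-free RPMI 1640 with 10% FBS. Cells seeded at 30 000/well and grown 24 h at 37 °C. Treated 4 h with 1% DMSO vehicle or 3.13−100 μM inhibitor, washed with PBS, and lysed in NP-40 buffer (4 °C, 20 min). Lysate glutamate measured by Amplex Red. Three independent experiments in duplicate.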

ASPC1 = assay: Antitumor activity against human Aspc-1 cells xenografted in Balb/cAnN.Cg-Foxn1nu/CrlNarl nude mouse assessed as tumor growth inhibition at 50 mg/kg, ip once daily administered for 5 days followed by 2 days without dosing for 68 days relative to control; format: functional; details: read-out: TGI
Procedure, shortened: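 Male nude mice (7−8 weeks, 18−22 g) received 4.5 × 10^6 AsPC-1 cells sc in the right flank, in HBSS mixed 1:1 with Matrigel. Mice were randomized once mean tumor reached ~100 mm3 (day 1). Dosing was ip once daily, 5 days on/2 days off, with 2% DMSO/PBS as vehicle. Tumors were measured twice weekly, V = ab²/2. %TGI = [1 − ((Tt − T0)/(Ct − C0))] × 100 from median volumes; Student's t test.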

inhibition [1]: Active
SMILES: O=C1NC(=O)/C(=C/c2ccc(-c3ccc(-n4c(-c5cccs5)cc(/C=C5\SC(=O)NC5=O)c4-c4cccs4)cc3)cc2)S1
inhibition in vivo at 50 mg/kg (ASPC1): 49%
